Laboratory results from ChEMBL document CHEMBL3046350, “Design, synthesis and herbicidal activity of new iron chelating motifs for HPPD-inhibitors” (Bioorg Med Chem, 2009).

Assays:
Abutilon theophrasti = test: Herbicidal activity against Abutilon theophrasti (velvetleaf) assessed as reduction in plant growth measured 21 days after compound post-emergence spray application; assay type: functional
Summary of the method: (§1)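 GR50 = rate giving 50% growth reduction, scored 21 days after postemergence spray. Application rates are expressed in kg/ha.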

Chenopodium album = test: Herbicidal activity against Chenopodium album assessed as reduction in plant growth measured 21 days after compound post-emergence spray application; assay type: functional; summary of the method: as §1
Echinochloa crus-galli = test: Herbicidal activity against Echinochloa crus-galli (barnyard grass) assessed as reduction in plant growth measured 21 days after compound post-emergence spray application; assay type: functional; summary of the method: as §1
[1] = biological target: T1, 4-hydroxyphenylpyruvate dioxygenase (Arabidopsis thaliana, UniProt P93836); test: Inhibition of Arabidopsis thaliana 4-hydroxyphenylpyruvate dioxygenase
T1 sequence (P93836 whole entry): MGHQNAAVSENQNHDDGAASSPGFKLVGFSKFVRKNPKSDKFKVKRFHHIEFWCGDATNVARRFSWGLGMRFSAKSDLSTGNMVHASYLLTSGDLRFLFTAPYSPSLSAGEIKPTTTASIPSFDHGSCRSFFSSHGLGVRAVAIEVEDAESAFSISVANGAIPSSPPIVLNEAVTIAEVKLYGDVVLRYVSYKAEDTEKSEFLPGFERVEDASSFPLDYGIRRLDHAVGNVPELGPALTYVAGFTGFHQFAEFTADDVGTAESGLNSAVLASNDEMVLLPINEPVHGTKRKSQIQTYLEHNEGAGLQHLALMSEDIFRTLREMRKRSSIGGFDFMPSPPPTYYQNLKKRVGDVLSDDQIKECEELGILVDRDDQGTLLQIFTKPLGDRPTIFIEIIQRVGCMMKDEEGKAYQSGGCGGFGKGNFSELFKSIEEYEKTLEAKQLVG
Summary of the method: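 Recombinant Arabidopsis thaliana HPPD enzyme, assayed by a previously published method.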

Setaria italica = test: Herbicidal activity against Setaria italica assessed as reduction in plant growth measured 21 days after compound post-emergence spray application; assay type: functional
Centaurea cyanus = test: Herbicidal activity against Centaurea cyanus assessed as reduction in plant growth measured 21 days after compound post-emergence spray application; assay type: functional

SMILES: Cc1cc(C)c(C(=O)c2c(C)nc(C)n2O)c(C)c1
- GR50 (Abutilon theophrasti): >3 kg/ha
- GR50 (Chenopodium album): >3 kg/ha
- GR50 (Echinochloa crus-galli): >3 kg/ha
- IC50 [1]: > 20 µM

SMILES: COc1c(S(C)(=O)=O)ccc(C(=O)c2c(C)nc(C)n2O)c1C
- GR50 (Abutilon theophrasti): 0.7 kg/ha
- GR50 (Chenopodium album): 0.06 kg/ha
- GR50 (Echinochloa crus-galli): >1 kg/ha
- IC50 [1]: 18 µM

SMILES: CSc1ccc(C(=O)c2c(C)nc(C)n2O)c(C)c1Cl
- GR50 (Abutilon theophrasti): >0.5 kg/ha
- GR50 (Chenopodium album): >0.5 kg/ha
- GR50 (Echinochloa crus-galli): >0.5 kg/ha
- IC50 [1]: > 20 µM

SMILES: Cc1[nH]n(C)c(=O)c1C(=O)c1ccc(S(C)(=O)=O)c(C2=NOCC2)c1Cl
- GR50 (Abutilon theophrasti): <0.01 kg/ha
- GR50 (Chenopodium album): <0.01 kg/ha
- GR50 (Echinochloa crus-galli): <0.01 kg/ha
- IC50 [1]: 0.19 µM

SMILES: CSc1ccc(C(=O)/C(=N\O)C(C)=O)c(C)c1Cl
- GR50 (Setaria italica): >3 kg/ha
- GR50 (Centaurea cyanus): >3 kg/ha
- GR50 (Echinochloa crus-galli): >3 kg/ha
- IC50 [1]: > 20 µM

SMILES: CCOc1c(S(=O)(=O)CC)ccc(C(=O)c2c(C)nc(C(C)C)n2O)c1Cl
- GR50 (Abutilon theophrasti): >3 kg/ha
- GR50 (Chenopodium album): 1.5 kg/ha
- GR50 (Echinochloa crus-galli): >3 kg/ha
- IC50 [1]: 0.043 µM

SMILES: CCOc1c(S(=O)(=O)CC)ccc(C(=O)c2c(C)nc(CC)n2O)c1Cl
- GR50 (Abutilon theophrasti): >0.5 kg/ha
- GR50 (Chenopodium album): 0.2 kg/ha
- GR50 (Echinochloa crus-galli): >0.5 kg/ha
- IC50 [1]: 0.071 µM

SMILES: CCOc1c(S(=O)(=O)CC)ccc(C(=O)c2c(C)[n+]([O-])c(C)n2O)c1Cl
- GR50 (Abutilon theophrasti): >3 kg/ha
- GR50 (Chenopodium album): >3 kg/ha
- GR50 (Echinochloa crus-galli): >3 kg/ha
- IC50 [1]: 0.19 µM

SMILES: CCOc1c(S(=O)(=O)CC)ccc(C(=O)c2c(C)nc(-c3cccs3)n2O)c1Cl
- GR50 (Abutilon theophrasti): >3 kg/ha
- GR50 (Chenopodium album): >3 kg/ha
- GR50 (Echinochloa crus-galli): >3 kg/ha
- IC50 [1]: > 20 µM

SMILES: CC(=O)/C(=N/O)C(=O)c1ccc(S(C)(=O)=O)c(C2=NOCC2)c1Cl
- GR50 (Setaria italica): >3 kg/ha
- GR50 (Centaurea cyanus): >3 kg/ha
- GR50 (Echinochloa crus-galli): 2.5 kg/ha
- IC50 [1]: 13 µM

SMILES: Cc1nc(C)n(O)c1C(=O)c1ccc(S(C)(=O)=O)cc1Cl
- GR50 (Abutilon theophrasti): >0.5 kg/ha
- GR50 (Chenopodium album): >0.5 kg/ha
- GR50 (Echinochloa crus-galli): >0.5 kg/ha
- IC50 [1]: > 20 µM

SMILES: CCOc1c(S(=O)(=O)CC)ccc(C(=O)c2c(C)nc(-c3cccn3C)n2O)c1Cl
- GR50 (Abutilon theophrasti): >3 kg/ha
- GR50 (Chenopodium album): >3 kg/ha
- GR50 (Echinochloa crus-galli): >3 kg/ha
- IC50 [1]: > 20 µM

SMILES: COc1c(S(C)(=O)=O)ccc(C(=O)/C(=N\O)C(C)=O)c1C
- GR50 (Setaria italica): >3 kg/ha
- GR50 (Centaurea cyanus): >3 kg/ha
- GR50 (Echinochloa crus-galli): >3 kg/ha
- IC50 [1]: > 20 µM

SMILES: Cc1nc(C)n(O)c1C(=O)c1ccc(S(C)(=O)=O)c(C2=NOCC2)c1Cl
- GR50 (Abutilon theophrasti): >3 kg/ha
- GR50 (Chenopodium album): 0.3 kg/ha
- GR50 (Echinochloa crus-galli): 2 kg/ha
- IC50 [1]: 0.036 µM

SMILES: Cc1nc(C)n(O)c1C(=O)c1ccc(S(C)(=O)=O)c2ncccc12
- GR50 (Abutilon theophrasti): >1 kg/ha
- GR50 (Chenopodium album): >1 kg/ha
- GR50 (Echinochloa crus-galli): >1 kg/ha
- IC50 [1]: > 20 µM

SMILES: CCOc1c(S(=O)(=O)CC)ccc(C(=O)/C(=N\O)C(C)=O)c1Cl
- GR50 (Setaria italica): >3 kg/ha
- GR50 (Centaurea cyanus): >3 kg/ha
- GR50 (Echinochloa crus-galli): >3 kg/ha
- IC50 [1]: 20 µM

SMILES: CCOc1c(S(=O)(=O)CC)ccc(C(=O)c2c(C)nc(-c3ccc(Cl)cc3Cl)n2O)c1Cl
- GR50 (Abutilon theophrasti): >0.5 kg/ha
- GR50 (Chenopodium album): >0.5 kg/ha
- GR50 (Echinochloa crus-galli): >0.5 kg/ha
- IC50 [1]: > 20 µM

SMILES: CCOc1c(S(=O)(=O)CC)ccc(C(=O)c2c(C)nc(C)n2O)c1Cl
- GR50 (Abutilon theophrasti): 0.1 kg/ha
- GR50 (Chenopodium album): 0.05 kg/ha
- GR50 (Echinochloa crus-galli): 0.5 kg/ha
- IC50 [1]: 0.048 µM

SMILES: CCOc1c(S(=O)(=O)CC)ccc(C(=O)c2c(C)nc(-c3ccccc3)n2O)c1Cl
- GR50 (Abutilon theophrasti): >0.5 kg/ha
- GR50 (Chenopodium album): >0.5 kg/ha
- GR50 (Echinochloa crus-galli): >0.5 kg/ha
- IC50 [1]: > 20 µM

SMILES: CCOc1c(S(=O)(=O)CC)ccc(C(=O)c2c(C)ncn2O)c1Cl
- GR50 (Abutilon theophrasti): >0.5 kg/ha
- GR50 (Chenopodium album): 0.4 kg/ha
- GR50 (Echinochloa crus-galli): >0.5 kg/ha
- IC50 [1]: 20 µM
